Assay results taken from the EternaBench riboswitch data.

System: MS2 coat protein
Experiment: apparent Kd, MS2 coat protein; higher = weaker binding; RNA-MaP array
Procedure, shortened: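 Binding of fluorescently labeled MS2 coat protein, at 1.5 nM to 3 μM and room temperature, was measured with or without input ligand on designed RNAs transcribed on an Illumina sequencing chip from sequenced DNA templates. Apparent Kd was defined as the median of per-cluster binding-curve fits. No design measured on fewer than 10 clusters was kept.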

[1] = designed as: ON switch for flavin mononucleotide, no ligand
[2] = ligand present: flavin mononucleotide, designed as: ON switch for flavin mononucleotide
[3] = designed as: OFF switch for flavin mononucleotide, no ligand
[4] = ligand present: flavin mononucleotide, designed as: OFF switch for flavin mononucleotide
[5] = designed as: ON switch for theophylline, no ligand
[6] = ligand present: theophylline, designed as: ON switch for theophylline
[7] = designed as: ON switch for tryptophan, no ligand
[8] = ligand present: tryptophan, designed as: ON switch for tryptophan
[9] = designed as: OFF switch for tryptophan, no ligand
[10] = ligand present: tryptophan, designed as: OFF switch for tryptophan

UGUAUAGCCACUCAGGAUAUAGUUCAUCACACAUGAGGAUCACCCAUGUUACCAAUAUCAUCUGACUAGAAGGGAGAGACUUGCGU
apparent Kd [1]: 13.4 nM | apparent Kd [2]: 9.17 nM

ACACAUGAGGAUCACCCAUGUCGUGAGAGCUCAGUCGUGCGUUAGGAUAUCAUUCUGUUAGUGUUUGAGAAGGAACGGGUAACC
apparent Kd [3]: 50.1 nM | apparent Kd [4]: 43.3 nM

CCAAGCAUAAUAGAUACCAGUCGUAUACCUCCAACAUGAGGAUCACCCAUGUGCUCAGUUGACCCUUGGCAGCUAUGCCUAUAGA
apparent Kd [5]: 39.6 nM | apparent Kd [6]: 25.8 nM

UAAUAUGGAGGAUAUAAAGUCGAAGACAUGAGGAUCACCCAUGUCCUUGGUUGAAAGAGGUUAGAAGGCCAUAGUA
apparent Kd [3]: 9.47 nM | apparent Kd [4]: 9.66 nM

UGGAACAGUGUAAGGAUAUGGUACAAAAUAAACUCCCAGAAGGUACAUGAGGAUCACCCAUGUUAAUAAGACAA
apparent Kd [3]: 13.7 nM | apparent Kd [4]: 13.6 nM

ACAGUAAAUGUGUAGGAUAUGAACUAAACCACAUGAGGAUCACCCAUGUAACGAUUGGAUGGCCUUCAGAAGGACAGGGUUAUUGC
apparent Kd [1]: 304 nM | apparent Kd [2]: 215 nM

AAACACUCAUAAGGAUAUGCAGCGCUUAGACAUGAGGAUCACCCAUGUGAUGCAGGGAAGUCCCGGCAGAAGGUAAGUAAGUAC
apparent Kd [1]: 14.4 nM | apparent Kd [2]: 13 nM

CGUGUACAUGAGGAUCACCCAUGUUAGGAUAUCUUACCAAAGUCGAGGUGACUCCGGGAGAGAAGGAACUGGCA
apparent Kd [3]: 78.6 nM | apparent Kd [4]: 79.1 nM

GGAUCGCGAGGAUAUACAUGAGGAUCACCCAUGUUUACUCACACAUUUUUAUUCUUCCGUAGAAGGCGCGCAAG
apparent Kd [3]: 5.52 nM | apparent Kd [4]: 5.4 nM

ACAUGAGGAUCACCCAUGUACCAAGAACAUUGAUGCCUCCGAGAGGAUAUUUGCGGUAUAACACUAAAGAAGGCUCUACAAGUA
apparent Kd [3]: 7.95 nM | apparent Kd [4]: 7.31 nM

GACAUGAGGAUCACCCAUGUUUCGGUUACAUUGUAAUCAUGAUAGGAUAUCUCUGCUGUGGUGAGAGAGAAGGAUCGUCUGCUU
apparent Kd [1]: 13 nM | apparent Kd [2]: 10.6 nM

GAUAAGGAAGGAUAUACAAAGGAACAAAUACACAUUCUAAAACAUGAGGAUCACCCAUGUAGAAGGACCAACAA
apparent Kd [3]: 6.97 nM | apparent Kd [4]: 6.83 nM

CGCUACAUGAGGAUCACCCAUGUUACUCCGCGAGGACCGGUACGGCCGCCACUCGGCAGUUUGCGCCGCCGGAGGCACUCUUCAG
apparent Kd [7]: 27 nM | apparent Kd [8]: 33.1 nM

GCCCAUUAAGACAUGAGGAUCACCCAUGUCACCGGGUAUGCCAGAAGGCUCUUAUAGAAGUAACGAGAGGAUAUGGGUGCUACU
apparent Kd [1]: 23.3 nM | apparent Kd [2]: 13.8 nM

AUGUUCGAACAUGAGGAUCACCCAUGUGAACCUCAUAAACGUAGAAGGCGACCGAGUUUAUGGGUCGAGGAUAUACCUCGAGAA
apparent Kd [3]: 334 nM | apparent Kd [4]: 554 nM

AAACCAUCAAACACAUGAGGAUCACCCAUGUCUAAAGAAAUGUAGGAUAUGUAAUACCUAGUCAAACAGAAGGACAUUCAAGAU
apparent Kd [1]: 9.39 nM | apparent Kd [2]: 8.35 nM

GCCAGUGUCUAGGAUAUCACGCCGCGUUGCAGGUGAGAAGGAGACACAUGAGGAUCACCCAUGUGUCCGAUAGG
apparent Kd [3]: 7.12 nM | apparent Kd [4]: 9.49 nM

AGACCCAGAGGAUAUAACACAUGUAACAUGAGGAUCACCCAUGUGUCUAGUAGACACUUGUUAGAAGGCAGGCAUG
apparent Kd [3]: 83.2 nM | apparent Kd [4]: 54.5 nM

ACCGGACAUGAGGAUCACCCAUGUCUUGCAUAGGUAGGAUAUGAAUCAAGGACUUGAUCAUCAGAAGGACCCAGGC
apparent Kd [1]: 8.44 nM | apparent Kd [2]: 7.13 nM

AUGAGUGGCCUGACAUGAGGAUCACCCAUGUCAAAUAAUGCAAGAAGGGACCUUUAUUCAAGGUGUCAGGAUAUUGAUUAAACC
apparent Kd [1]: 15.8 nM | apparent Kd [2]: 12.9 nM

UCGUCGCUUCAGAAGGACAGACAAUCGUGCACUGUAGGAUAUGAGACGCGACAUGAGGAUCACCCAUGUGAACGGUUCGUAUAA
apparent Kd [3]: 25.1 nM | apparent Kd [4]: 53 nM

GCAAAGUAAGAAGGAUAUGCGUCCGGUGAACAACAACGCGAUCGAACAUGAGGAUCACCCAUGUCGCAGAAGGUCUGAGAAUUC
apparent Kd [3]: 27.4 nM | apparent Kd [4]: 40.3 nM

UCAUUUUUCACGGCCGCCACUUCAAGGUCCUGAGGCUGGGCAACACAUGAGGAUCACCCAUGUCGAAGGACCGGGUGAAGCUACC
apparent Kd [7]: 114 nM | apparent Kd [8]: 183 nM

UGUUUACAUGAGGAUCACCCAUGUGUUAUCGUAUUAGGAUAUGCAUGACGAUGAUUUUCGGCAGAAGGAAUGCGCA
apparent Kd [1]: 439 nM | apparent Kd [2]: 101 nM

AUAAAACGAGUGCAGGAUAUUCCGUCGCGCACAUGAGGAUCACCCAUGUCAAUUGGGCAUCGUACGAAGAAGGGCAAAUACCAGCG
apparent Kd [1]: 116 nM | apparent Kd [2]: 76.4 nM

ACUUGUGAGUCGGCCGCCACUCACCGGUAGUGUCACUCGUUCACAAACAUGAGGAUCACCCAUGUGAGGACCGGGACAGUCGGGU
apparent Kd [9]: 17.2 nM | apparent Kd [10]: 25.8 nM

UAAGCACAUGAGGAUCACCCAUGUGAGGAUAUGAGUGUCGGUCGAGAAGAGCGUCCAAUCAGAAGGCACAGGAU
apparent Kd [3]: 12.9 nM | apparent Kd [4]: 11.6 nM

ACACAUGAGGAUCACCCAUGUAGAUAUGGGCUCACUAUCACUAGAAGGACUUUGCUCUCUUGGAAGUAGGAUAUAGUACGCUGG
apparent Kd [3]: 163 nM | apparent Kd [4]: 134 nM

AUGCUUAAAAUGCUCAAACAUGAGGAUCACCCAUGUGAGGUCAAGGAUAUUAUUUAACUUGUUUAUAAGAAGGUGACCGAAUGA
apparent Kd [1]: 61.1 nM | apparent Kd [2]: 18.7 nM

AUUAGCAUCCAAGGAUAUCAGUUGGCCCGCAGGUGAGAAGGUGGAUUCUGGGCGCCGCGUGGGACACAUGAGGAUCACCCAUGU
apparent Kd [3]: 30.3 nM | apparent Kd [4]: 26 nM

CUCGUCAACUCGGCCGCCACUGACGUGUGGUCAGGCCUGUAGAAACACAUGAGGAUCACCCAUGUCAGGACCGGGAGCUUUAUUA
apparent Kd [9]: 46.9 nM | apparent Kd [10]: 58.2 nM

GCAUUACAUGAGGAUCACCCAUGUCUAGAUACCAGAUUUGUUUGAAUCCCUUGGCAGCUAGUGGACCACCGUACACGACAUACUA
apparent Kd [5]: 45.1 nM | apparent Kd [6]: 24.9 nM

UGAAUGCACCAGAAGGCUGGAAGAGUAUUUAACAGAGGAUAUGGAACAUAAAGAUCACAUGAGGAUCACCCAUGUACACAUAAC
apparent Kd [1]: 34.5 nM | apparent Kd [2]: 11.1 nM

UUGUGGUAGGCGCAUACUCAUUUAUACAAGCGAGGACCGGUACGGCCGCCACUCGGAAUAAAACAUGAGGAUCACCCAUGUACCG
apparent Kd [9]: 13.7 nM | apparent Kd [10]: 19.1 nM

GGUGACCCUGUUCCACAUGAGGAUCACCCAUGUUACCACUAUUAGGAUAUGCUUACAUGUACACUGCAGAAGGAAUAGGUAAGA
apparent Kd [3]: 103 nM | apparent Kd [4]: 442 nM

UCUGCGUCAGUCAGGAUAUGUUGCCAAAUUAUGGCACAGAAGGGACAUGAGGAUCACCCAUGUAGCGUCUCCGU
apparent Kd [3]: 10.2 nM | apparent Kd [4]: 10.4 nM

UGCCCUACAUGAGGAUCACCCAUGUACAUAACAUGAGUGCGCAGAAGGUAUGCGUUGAAGAGCCAUAAGGAUAUGCAAACCGUC
apparent Kd [1]: 114 nM | apparent Kd [2]: 71.1 nM

AGGCGGGUAGGAUAUACCUUGUUCCUAGUAUCCAGUCGAGGACAUGAGGAUCACCCAUGUAGAAGGACCCAUUC
apparent Kd [3]: 30.9 nM | apparent Kd [4]: 36.5 nM

UUGCAAGUAGGAUAUAGUAGCGAAUACAUGAGGAUCACCCAUGUAGCCAGUGUAUUGCUUCUAGAAGGACUUCUCC
apparent Kd [3]: 29.3 nM | apparent Kd [4]: 34.9 nM

GCGGGUUACCCAGAAUGAGAAACAUGAGGAUCACCCAUGUAGAAGGAUAUAGAGUCUUGGUCUGCCUAGAAGGUCUAUAAUUGA
apparent Kd [3]: 20.5 nM | apparent Kd [4]: 19.9 nM

AAAUAAAUAGCAGGAUAUGGGAAACAUGAGGAUCACCCAUGUCAUAAAUAGCGAAAAUAACACAUCCAGAAGGGCAAGAAUCAA
apparent Kd [1]: 412 nM | apparent Kd [2]: 137 nM

UCAAGCGAAGGAUAUACAUGAGGAUCACCCAUGUUGGCUAGAAUGAAAGACGGAUUAUGUAGAAGGUCGUGUGC
apparent Kd [3]: 20.3 nM | apparent Kd [4]: 17.6 nM

UAACAUGAGGAUCACCCAUGUACGAAGAGGGAAAGAAAAGUCAAGGAUAUGCGGAUUUAACUAGCGCAGAAGGUGAUCUAAGUU
apparent Kd [1]: 230 nM | apparent Kd [2]: 114 nM

CACCGGAAUGGAGGAUAUCCUACACAUGAGGAUCACCCAUGUUAUUUAUAGCUAUUAAAAGUUCGGGAGAAGGCCAAGCGAUUC
apparent Kd [1]: 28.7 nM | apparent Kd [2]: 13.2 nM

AGUCAAGAGUAGAAGGGUGGAAAUUCGGUCGACACAGGAUAUACUUCAGGAGCCAGAAGACAAUAACAUGAGGAUCACCCAUGU
apparent Kd [1]: 14.1 nM | apparent Kd [2]: 9.27 nM

ACCUAGAGAUAGAAGGUUUAUAUGACCCUACAUGAGGAUCACCCAUGUUGUGGUAUUAUUCGUGAAAAGGAUAUAUCCCGUGAC
apparent Kd [1]: 7.6 nM | apparent Kd [2]: 7.52 nM

UCGCGCUAAGGAUAUACUAUAAGCCACAUGAGGAUCACCCAUGUUAUAUACAUGUCCUCGGUAGAAGGUAGCCGGA
apparent Kd [3]: 48.6 nM | apparent Kd [4]: 50.2 nM

GAUAACAUGAGGAUCACCCAUGUGGCGUCGCGAGGACCGGUACGGCCGCCACUCGGCAGUUCAACUCGAAUAUAGUGAUCGAAGU
apparent Kd [7]: 138 nM | apparent Kd [8]: 87.5 nM

UCCCUGCAAGGAUAUACAUGAGGAUCACCCAUGUUUACACACGAAAAUUUGGAGAUAGGUAGAAGGUGCAUUUU
apparent Kd [3]: 12.6 nM | apparent Kd [4]: 11.8 nM

ACUAGACAUGAGGAUCACCCAUGUGAGGAUAUCUUGCUAUGCACUAUGGGCCAACGGAAGAGAAGGCACUGGGA
apparent Kd [3]: 45.7 nM | apparent Kd [4]: 93.2 nM

CUAACCACAAUAGGAUAUCGGGCUCGUUUCAUUGCUGCAAAACAUGAGGAUCACCCAUGUCCGUCCGAGAAGGAUUGUAAGAAU
apparent Kd [1]: 92.1 nM | apparent Kd [2]: 14.8 nM

CAUGAUAAGUUGGAUACCAGCAUAUGGAACAACAUGAGGAUCACCCAUGUCAAAUGACAUUGCCCUUGGCAGCCACCUACUGUCA
apparent Kd [5]: 20.3 nM | apparent Kd [6]: 11.1 nM

GAUCGCAUCGUGAGGAUAUGAAAUGCCACUCAAAUACAGAAGGCACAUGAGGAUCACCCAUGUCUAGACAAGAG
apparent Kd [3]: 25.9 nM | apparent Kd [4]: 64.9 nM

CAAGCAUGAGAGAAGGUCCCAUCUAAACAUGAGGAUCACCCAUGUGAUACGGUGCUAUUGUGAAGGAAGGAUAUCUCAGUUAAU
apparent Kd [1]: 61.7 nM | apparent Kd [2]: 16.8 nM
